What was measured:
Assay type in all cases: functional
MDA-MB-435 = assay: Cytotoxicity against human MDA-MB-435 cells by SRB method
Method in brief: (§1)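 NCI-60 in vitro drug screening panel. Values are the molar concentrations giving 50% growth inhibition (GI50) and total growth inhibition (TGI).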

[1] = Cytotoxicity against human UACC257 cells by SRB method
Method in brief: (§2)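 NCI-60 in vitro screen panel of human tumor lines; GI50 (molar concentration giving 50% growth inhibition) and TGI (total growth inhibition) taken from dose–response data.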

786-0 = assay: Cytotoxicity against human 786-0 cells by SRB method; method in brief: as §1
MDA-MB-231 = assay: Cytotoxicity against human MDA-MB-231 cells by SRB method; method in brief: as §1
[2] = Cytotoxicity against human Hs578T cells by SRB method; conditions: Hs-578T; method in brief: as §1
T47D = assay: Cytotoxicity against human T47D cells by SRB method; method in brief: as §2
CCRF-CEM = assay: Cytotoxicity against human CCRF-CEM cells by SRB method; method in brief: as §1
SR = assay: Cytotoxicity against human SR cells by SRB method; method in brief: as §2
[3] = Cytotoxicity against human EKVX cells by SRB method; method in brief: as §1
NCI-H23 = assay: Cytotoxicity against human NCI-H23 cells by SRB method; method in brief: as §1
[4] = Cytotoxicity against human HCT15 cells by SRB method; method in brief: as §1
SF-295 = assay: Cytotoxicity against human SF295 cells by SRB method; method in brief: as §1
SNB-75 = assay: Cytotoxicity against human SNB75 cells by SRB method; method in brief: as §2
[5] = read-out: LC50 (the source's name)

Compound CC(C)[C@@]12SS[C@]3(C(=O)N1C)[C@@H](O)[C@]1(C45c6ccccc6N[C@H]4N4C(=O)[C@@]6(CO)SS[C@@]4(C(=O)N6C)[C@H]5O)c4ccccc4N[C@@H]1N3C2=O (stereo partly drawn) has a GI50 (MDA-MB-435) of 10.7 nM, a TGI (MDA-MB-435) of 28.8 nM and a CC50 (MDA-MB-435; [5]) of 120 nM. The GI50 ([1]; UACC-257) was 8.7 nM, the TGI ([1]; UACC-257) was 19.5 nM and the CC50 ([1]; UACC-257, read-out: LC50 (the source's name)) was 43.7 nM. The GI50 (786-0) was 11.7 nM, the TGI (786-0) was 26.3 nM and the CC50 (786-0; [5]) was 70.8 nM. It also gave a GI50 (MDA-MB-231) of 18.6 nM, a TGI (MDA-MB-231) of 70.8 nM and a CC50 (MDA-MB-231; [5]) of 324 nM. For the same compound, the GI50 [2] was 26.3 nM, the TGI [2] was 447 nM and the GI50 (T47D) was 9.1 nM. It also gave a TGI (T47D) of 26.3 nM, a CC50 (T47D; [5]) of 102 nM and a GI50 (CCRF-CEM) of 9.3 nM. For the same compound, the TGI (CCRF-CEM) was 38 nM, the CC50 (CCRF-CEM; [5]) was > 50000 nM and the GI50 (SR) was 11.2 nM. The TGI (SR) was 31.6 nM, the CC50 (SR; [5]) was > 50000 nM and the GI50 [3] was 28.2 nM. For the same compound, the TGI [3] was 257 nM, the CC50 [3, 5] was 2040 nM and the GI50 (NCI-H23) was 16.2 nM. For the same compound, the TGI (NCI-H23) was 56.2 nM, the CC50 (NCI-H23; [5]) was 234 nM and the GI50 ([4]; HCT-15) was 17 nM. For the same compound, the TGI ([4]; HCT-15) was 89.1 nM, the CC50 ([4]; HCT-15, read-out: LC50 (the source's name)) was 479 nM and the GI50 (SF-295) was 57.5 nM. The TGI (SF-295) was 155 nM, the CC50 (SF-295; [5]) was 417 nM and the GI50 (SNB-75) was 13.5 nM. The TGI (SNB-75) was 50.1 nM and the CC50 (SNB-75; [5]) was 158 nM.

From ChEMBL document CHEMBL3351594, “Cytotoxic dimeric epipolythiodiketopiperazines from the ascomycetous fungus Preussia typharum” (J Nat Prod, 2014)
